In the library only some 2.6% were active in any assay of this set; here they are far more common.
SENP1 inh – human SENP1 catalytic domain inhibitors, primary screen, biochemical, FRET, uHTS | 360,000 tested, 0.21% active | AID 624204, 2012 | Sentrin-specific protease 1 (Homo sapiens), Q9P0U3 | inhibition, % at 10 µM | recombinant SENP1 catalytic domain, CyPet-SUMO1-YPet FRET cleavage;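 active = inhibition at least 30% at 10 µM, raw YFP signal under a set limit, fluorescence ratio 0.5 to 1.5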
Target sequence (Q9P0U3 419-644 limits assumed): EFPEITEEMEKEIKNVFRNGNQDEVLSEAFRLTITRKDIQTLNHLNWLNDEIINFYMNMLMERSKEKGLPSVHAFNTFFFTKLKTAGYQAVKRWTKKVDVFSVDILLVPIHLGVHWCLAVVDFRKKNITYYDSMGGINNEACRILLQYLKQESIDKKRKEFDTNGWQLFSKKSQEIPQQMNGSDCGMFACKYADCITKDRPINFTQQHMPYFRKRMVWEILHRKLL
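material = recombinant human SENP1 catalytic domain, His6-tagged | quantity = 20 pM enzyme | reagent = 25 nM SUMO1 FRET substrate | compound dosing = 10 µM single point, 0.5% DMSO | timing = 50 min enzyme reaction, room temperature, light-protected | detection = FRET, CFP and YFP emission | control set = no-enzyme low, enzyme-DMSO high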
SENP6 inh – SENP6 protease inhibitors, primary screen, biochemical, luminescence, uHTS. AID 2599, 2010. 330,000 tested, 1.8% active. Recombinant SENP6 catalytic domain, aminoluciferin luminescence. Sentrin-specific protease 6 (Homo sapiens), Q9GZR1. inhibition, % at 10 µM;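 active = inhibition above about 50% at the single tested dose, limit read from the data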
SENP8 block-1 – SENP8 protease inhibitors, primary screen, biochemical, luminescence | Sentrin-specific protease 8 (Homo sapiens), Q96LD8 | purified SENP8, Z-RLRGG-aminoluciferin cleavage | inhibition, % at 10 µM | 330,000 tested, 1.2% active | AID 2540, 2010; in the data active = inhibition above about 50%
Target sequence (Q96LD8 whole entry, looked up): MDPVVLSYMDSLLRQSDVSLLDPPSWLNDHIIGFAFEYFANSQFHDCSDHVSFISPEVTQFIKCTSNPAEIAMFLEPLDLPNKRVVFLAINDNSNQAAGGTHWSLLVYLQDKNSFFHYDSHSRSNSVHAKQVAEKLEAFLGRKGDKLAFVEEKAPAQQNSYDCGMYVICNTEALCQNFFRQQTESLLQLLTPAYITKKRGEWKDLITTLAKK
SENP8 block-2 – human SENP8 protease inhibitors, primary screen, biochemical, fluorescence, Nedd8 protein substrate, uHTS. Sentrin-specific protease 8 (Homo sapiens), Q96LD8. recombinant SENP8. inhibition, % at 20 µM. 360,000 tested, 0.64% active. AID 602440, 2012; in the data active = inhibition mostly above about 40%, no sharp cut-off; inactive = mostly below about 27%
Platelet DG rel – inhibitors of platelet dense granule secretion, primary screen, cell-based, MLPCN, human platelets. 300,000 tested, 0.22% active. human platelet-rich plasma, SFLLRN dense granule ATP release, luminescence. inhibition, %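 (compounds screened at 7.5 µM in platelet-rich plasma)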;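 active = mean replicate score, as percent of positive control, at or above 50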
SENP7 block – SENP7 protease inhibitors, primary screen, biochemical, luminescence, uHTS; recombinant SENP7, Z-RLRGG-aminoluciferin luminescence, 40 min; inhibition, % at 5 µM; 330,000 tested, 1.5% active;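 active = inhibition above about 50% at the single test dose, limit read from the data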
SENP8 conf – SENP8 protease inhibitors, retest, confirmation, biochemical, luminescence, single concentration | 6,200 tested, 40% active | shares compounds with SENP7 block | inhibition, % at 12.5 µM | Recombinant SENP8, Z-RLRGG-aminoluciferin luminescence, 60 min;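 active = mean inhibition across replicates above about 50%, limit read from the data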
SENP6 confirm – SENP6 protease inhibitors, confirmation, biochemical, luminescence, single concentration. inhibition, % at 12.5 µM. AID 488915, 2010. 6,200 tested, 58% active. shares compounds with SENP7 block. recombinant SENP6, Z-RLRGG-aminoluciferin luminescence
SENP7 conf – SENP7 protease inhibitors, retest, confirmation, biochemical, luminescence, single concentration | AID 488917, 2010 | recombinant SENP7, Z-RLRGG-aminoluciferin luminescence, 40 min | shares compounds with SENP7 block | inhibition, % at 12.5 µM | 6,200 tested, 69% active
Casp3 select – caspase-3 protease inhibitors, confirmation, selectivity assay for SENP inhibitor project, biochemical, single concentration | shares compounds with SENP7 block | purified caspase-3, Z-DEVD-aminoluciferin luminescence, 60 min | inhibition, % at 12.5 µM | 6,200 tested, 60% active;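 active = mean inhibition above about 50%, limit read from the data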
Target sequence (P42574 28-227 limits assumed): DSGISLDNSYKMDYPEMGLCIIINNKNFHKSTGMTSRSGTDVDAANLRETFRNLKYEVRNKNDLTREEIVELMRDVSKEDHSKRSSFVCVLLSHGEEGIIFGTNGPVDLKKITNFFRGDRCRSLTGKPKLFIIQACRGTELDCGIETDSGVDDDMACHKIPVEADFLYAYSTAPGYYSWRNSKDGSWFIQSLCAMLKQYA
Luc interf – counter-screen for SENP inhibitors: luminescence interference. 6,200 tested, 39% active. Pre-incubated SENP8/Z-RLRGG-aminoluciferin, luciferase luminescence interference. shares compounds with SENP7 block. inhibition, % at 12.5 µM;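 active = mean inhibition above about 50% when retested at one dose, limit read from the data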
Numbers stand for hits; . = inactive; / = no result shown.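 Rule for the calls, unless noted: active = mean inhibition above about 50% in the one-dose retest (limit read from the data); inactive = the rest.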

SMILES	SENP1 inh	SENP6 inh	SENP8 block-1	SENP8 block-2	Platelet DG rel	SENP7 block	SENP8 conf	SENP6 confirm	SENP7 conf	Casp3 select	Luc interf
CCOc1cc(CNc2ccc3cn[nH]c3c2)ccc1OC	.	68	53	.	.	59	.	.	.	.	.
Nc1ccc(O)c([N+](=O)[O-])c1	.	.	.	.	/	.	/	/	/	/	/
O=C(Nc1cc(Cl)ccc1Cl)c1noc2c1CCCC2	.	.	.	.	.	.	/	/	/	/	/
CCOC(=O)c1ccc(Nc2cnc3ccccc3n2)cc1	.	.	.	.	.	56	.	.	63	.	.
CC1=C(C(=O)N(C(C)C)C(C)C)CC(CC(=O)NCC2CCCCC2)C(=O)N1Cc1ccc(C(C)(C)C)cc1 (stereo not given)	.	/	/	.	/	/	/	/	/	/	/
CC(=O)Nc1ccc(/C=C/c2ccc3cccc([N+](=O)[O-])c3n2)cc1	.	.	.	.	.	.	/	/	/	/	/
CC1(C)Cc2c(sc(NC(=O)Nc3ccccc3)c2C(N)=O)CO1	.	68	56	.	.	53	.	52	80	52	.
COc1cc(NC(C)CCCN)c2ncccc2c1Oc1ccccc1 (stereo not given)	.	74	.	.	.	.	.	.	.	.	.
COc1cccc(/C=N/Nc2cc(Cl)nc(C)n2)c1O	.	.	.	.	.	.	/	/	/	/	/
Cc1ccccc1-c1nc(-c2ccc(Br)o2)no1	.	71.7	58.4	.	.	66.8	.	64.3	86.4	.	.
CCOCCCN(C(=O)Cn1nnc(-c2ccc(OC)c(OC)c2)n1)C(C(=O)NCC1CCCO1)c1ccc(F)cc1 (stereo not given)	.	.	.	.	.	.	/	/	/	/	/
COc1ccc(C2=NN3C(C2)c2ccccc2OC32C(=O)N(C)c3ccccc32)cc1 (stereo not given)	.	90.5	79.5	.	.	80.3	.	.	.	.	.
CC(C)CSC1=NSC2=NC(=O)/C(=C\c3cccs3)C(=N)N12	.	68.3	.	.	.	.	51.1	53.1	.	.	.
CCCCCCNC(=O)O[C@H]1C[C@@H]2C(=O)N(c3ccccc3)C(=O)[C@@H]2[C@@H]2CN(S(=O)(=O)c3ccc(C)cc3)C[C@]12O	.	/	/	.	/	/	/	/	/	/	/
COc1ccc(/C=C/C(=O)c2ccc(O)cc2)cc1	.	91	90	.	.	74	65	.	64	.	83
CC(=O)c1ccc(NC(=O)c2ccc3snnc3c2)cc1	.	.	.	.	.	.	/	/	/	/	/
COc1cccc(CNc2nc3cc(-c4cnn(Cc5ccccc5)c4)sc3c(=O)n2C)c1	.	/	/	.	/	/	/	/	/	/	/
Cc1ccc(N2Cc3ccccc3C2=O)cc1	.	93	89	.	.	94	91	93	101	95	54
O=C(CNc1ccc(Br)cc1)c1ccccc1	.	71	.	.	.	.	.	.	.	.	.
Cc1ccc(NC(=O)c2ccc3c(c2)OCO3)cc1Cl	.	69	.	.	.	63	.	50	88	.	.
O=C(N/N=C/c1ccc(N2CCOCC2)s1)c1ccc(O)cc1	.	/	/	.	/	/	/	/	/	/	/
O=C(c1ccccc1F)N1CCc2ccccc21	.	.	.	.	.	.	/	/	/	/	/
COc1ccc(N2Cc3ccccc3C2=O)cc1	.	87	78	.	.	93	86	87	98	94	82
Cn1cccc1C(=O)OCc1csc(-c2ccccc2)n1	.	88	94	.	.	100	.	98	102	93	89
CCOC(=O)c1ccc(NCc2nc3ccccc3[nH]2)cc1	.	93	85	.	.	58	67	61	83	68	71
SMILES	SENP1 inh	SENP6 inh	SENP8 block-1	SENP8 block-2	Platelet DG rel	SENP7 block	SENP8 conf	SENP6 confirm	SENP7 conf	Casp3 select	Luc interf
Cc1cc(C)cc(NC(=S)Nc2cccc3ccccc23)c1	.	70.6	59.1	.	.	.	.	.	.	.	.
Cc1ccc(NC(=O)c2cnccn2)cc1	.	.	.	.	.	.	/	/	/	/	/
O=C(Nc1ccc(-c2nc3ccccc3[nH]2)cc1)C1CCCO1 (stereo not given)	.	87	88	.	87	93	92	92	99	96	79
CCn1nccc1C(=O)Nc1ccc(C(=O)OC(C)C)cc1	.	76.9	67.4	.	.	76.2	.	68.3	88.0	66.6	59.2
Cc1nn(C)c(=O)n1-c1ccc(OCc2ccccc2)cc1	.	74	.	.	.	76	55	56	86	90	69
O=C(NC(=S)Nc1cccnc1Cl)c1ccc(Cl)cc1	.	67	.	.	.	.	.	.	.	.	53
Cc1ccc(-c2noc(COC(=O)c3ccco3)n2)cc1	.	78	63	.	/	68	76	76	95	72	68
CC(=O)N1CCc2cc([N+](=O)[O-])ccc21	.	/	/	.	/	/	/	/	/	/	/
COCC(C)NCc1ccccc1C (stereo not given)	.	.	.	.	.	.	/	/	/	/	/
C/C(=N\NC(=O)c1cccc(Br)c1)c1cccnc1	.	.	.	.	.	.	/	/	/	/	/
CCOc1ccc(N=Cc2ccc(N(C)C)cc2)c(O)c1	.	/	/	.	/	/	/	/	/	/	/
COc1ccc(C=C2SC(=S)N(CCCC(=O)Nc3ccc(C(=O)O)c(O)c3)C2=O)cc1OC	.	/	/	.	/	/	/	/	/	/	/
O=C(Nc1cccc(O)c1)C(=O)Nc1ccccn1	.	96.1	87.4	.	70.8	97.4	93.1	93.1	100.3	96.5	81.9

Screens from PubChem BioAssay.
